Consider ten compounds from ChEMBL document CHEMBL3244421, “Antiarrhythmic activity of some N-alkylbispidinebenzamides” (J Med Chem, 1979).

The term LD50 denotes the dose at which mortality reaches 50%. In general, ED50 refers to the dose that gives a 50% effect, or the effect in half of the subjects.

Data set [1] can be described thus: Acute toxicity in ip dosed CF1 mouse. It is filed as organism-based. The following applies: in vivo.
The subject of data set [2] is Mus musculus. The experiment in a line: Antiarrhythmic activity in ip dosed CF1 mouse assessed as protection against chloroform-induced ventricular fibrillation. It is filed as functional. The following applies: CF1, Heart. In a few lines: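 Adult female CF1 mice; protection against ventricular fibrillation provoked by chloroform exposure, used as the first screen of antiarrhythmic activity.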

Data set [3] can be described thus: Toxicity in New Zealand rabbit assessed as reduction in force of left atrial contraction. Format: tissue-based, Oryctolagus cuniculus, Cardiac atrium.
Data set [4] is described as follows: Antiarrhythmic activity in New Zealand rabbit left atrium assessed as reduction in maximum following frequency (MFF). Format: functional, Oryctolagus cuniculus, Cardiac atrium. The procedure, abridged: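 Left atria from male New Zealand white rabbits, mounted in Krebs-Henseleit buffer at 35 °C and aerated with 95% O2-5% CO2. Driven by 10-ms square-wave pulses at five times threshold voltage. Control maximum following frequency (MFF) was determined first, then MFF reduction at 1, 3, 13, 33 and 133 μM. ED25 (concentration reducing MFF to 75% of control) was estimated from dose-response curves.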

In data set [5] the test system is Mus musculus. Briefly: Ratio of LD50 for CF1 mouse to ED50 for antiarrhythmic activity in CF1 mouse. Details: species or system Heart.
The nature of data set [6]: Ratio of ED25 for reduction in force of left atrial contraction in New Zealand rabbit to ED25 for reduction in maximum following frequency in New Zealand rabbit left atrium. Details: species or system Oryctolagus cuniculus, Cardiac atrium.

For the compound `CN1CC2CC(C1)CN(C(=O)c1ccccc1)C2.O=C(O)/C=C/C(=O)O`, the 50% lethal dose (LD50) in data set [1] came to 621 µmol/kg. Also, the 50% effective dose (ED50) in data set [2] turned out to be 85 µmol/kg. Also, the values for the ED25 in data set [3] and in data set [4] were more than 400 µM and 400 µM, respectively. In addition, the “Ratio LD50/ED50” value in data set [5] came to 7.29.

Compound `COc1ccc(C(=O)N2CC3CC(CN(C)C3)C2)cc1.O=C(O)/C=C/C(=O)O` registered an LD50 in data set [1] of 463 µmol/kg. Also, the ED50 in data set [2] stood at 78 µmol/kg. Also, the ED25 in data set [3] was more than 400 µM; in data set [4] it was 500 µM. The “Ratio LD50/ED50” value in data set [5] is 5.93.

`COc1cc(C(=O)N2CC3CC(CN(C)C3)C2)cc(OC)c1OC.O=C(O)/C=C/C(=O)O` showed a median lethal dose (LD50) in data set [1] of 535 µmol/kg. Also, the ED50 in data set [2] was 137 µmol/kg. The “Ratio LD50/ED50” value in data set [5] was 3.91.

Compound `CN1CC2CC(C1)CN(C(=O)c1ccc(Cl)cc1)C2.O=C(O)/C=C/C(=O)O` yielded a 50% lethal dose (LD50) in data set [1] of 535 µmol/kg. In addition, the median effective dose (ED50) in data set [2] was 49 µmol/kg. The ED25 in data set [3] was 400 µM; in data set [4], 110 µM. Further, the Ratio in data set [6] stood at 3.64. Moreover, the “Ratio LD50/ED50” value in data set [5] worked out at 10.89.

In data set [1], `CN1CC2CC(C1)CN(C(=O)c1ccc(Cl)c(Cl)c1)C2.O=C(O)/C=C/C(=O)O` showed a 50% lethal dose (LD50) of 492 µmol/kg. Moreover, in data set [2], the ED50 amounted to 470 µmol/kg. The “Ratio LD50/ED50” value in data set [5] is on record as 1.05.

`CCCCN1CC2CC(C1)CN(C(=O)c1ccccc1)C2.Cl` had a median lethal dose (LD50) in data set [1] of 500 µmol/kg. In data set [2], the ED50 was determined as 242 µmol/kg. The “Ratio LD50/ED50” value in data set [5] amounted to 2.07.

In the case of `CCCCN1CC2CC(C1)CN(C(=O)c1ccc(OC)cc1)C2.O=C(O)/C=C/C(=O)O`, in data set [1], the 50% lethal dose (LD50) is 488 µmol/kg. Further, the 50% effective dose (ED50) in data set [2] turned out to be 106 µmol/kg. Further, in data set [5], the “Ratio LD50/ED50” value stood at 4.6.

In data set [1], `CCCCN1CC2CC(C1)CN(C(=O)c1ccc(Cl)cc1)C2.O=C(O)/C=C/C(=O)O` registered an LD50 of 463 µmol/kg. In addition, the ED50 in data set [2] amounted to 134 µmol/kg. Besides, the “Ratio LD50/ED50” value in data set [5] is reported as 3.45.

In turn, `CCCCN1CC2CC(C1)CN(C(=O)c1ccc(Cl)c(Cl)c1)C2.O=C(O)/C=C/C(=O)O` yielded an LD50 in data set [1] of 605 µmol/kg. Further, the 50% effective dose (ED50) in data set [2] was 223 µmol/kg. Further, in data set [5], the “Ratio LD50/ED50” value amounted to 2.71.

Compound `CC(C)N(CCC(C(N)=O)(c1ccccc1)c1ccccn1)C(C)C` (stereo not given) [DISOPYRAMIDE] registered an LD50 in data set [1] of 517 µmol/kg. In addition, the ED50 in data set [2] is 90 µmol/kg. Also, the ED25 in data set [3] came out at 56 µM; in data set [4], 18 µM. Also, in data set [6], the Ratio worked out at 3.11. Also, the “Ratio LD50/ED50” value in data set [5] turned out to be 5.77.
